{"source": "ChEMBL document CHEMBL1141663", "about": "“Synthesis and antibacterial activity of bis-[2-hydroxy-3-(1,7,8,9,10-pentamethyl-3,5-dioxo-4-aza-tricyclo[5.2.1.0(2,6)]dec-8-en-4-yloxy)-propyl]-dimethyl-ammonium chloride” (2008)", "key": {"Staphylococcus aureus [1]": {"test_system": "Staphylococcus aureus", "assay": "Antibacterial activity against methicillin-susceptible Staphylococcus aureus 102/06 isolates after 18 hrs", "assay_type": "functional", "how_it_was_run": "(§1)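 Agar-dilution MIC on Mueller–Hinton II agar per CLSI guidelines. Aqueous test solutions were added to liquid agar to give two dilution series across 6.25–400 µg/mL. Solidified plates were spot-inoculated with 2 µL aliquots to a final inoculum of 10^4 […]. […] Strains were standard S. aureus strains or hospital patient isolates typed MSSA/MRSA.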"}, "Staphylococcus aureus [2]": {"test_system": "Staphylococcus aureus", "assay": "Antibacterial activity against methicillin-resistant Staphylococcus aureus 83/05 isolates after 18 hrs", "assay_type": "functional", "how_it_was_run": "as §1"}, "Staphylococcus aureus [3]": {"test_system": "Staphylococcus aureus", "assay": "Antibacterial activity against methicillin-resistant Staphylococcus aureus 90/06 isolates after 18 hrs", "assay_type": "functional", "how_it_was_run": "as §1"}, "Staphylococcus aureus [4]": {"test_system": "Staphylococcus aureus", "assay": "Antibacterial activity against methicillin-resistant Staphylococcus aureus 5/04 isolates after 18 hrs", "assay_type": "functional", "how_it_was_run": "as §1"}, "Bacillus subtilis": {"test_system": "Bacillus subtilis", "assay": "Antibacterial activity against Bacillus subtilis ATCC 6633 at 400 ug/disk […] by disc-diffusion method", "assay_type": "functional", "conditions": "read-out: IZ"}, "Staphylococcus aureus [5]": {"test_system": "Staphylococcus aureus", "assay": "Antibacterial activity against methicillin-resistant Staphylococcus aureus 29/04 isolates after 18 hrs", "assay_type": "functional", "how_it_was_run": "as §1"}, "Staphylococcus aureus [6]": {"test_system": "Staphylococcus aureus", "assay": "Antibacterial activity against methicillin-resistant Staphylococcus aureus 56/05 isolates after 18 hrs", "assay_type": "functional", "how_it_was_run": "as §1"}, "Pseudomonas aeruginosa [7]": {"test_system": "Pseudomonas aeruginosa", "assay": "Antibacterial activity against Pseudomonas aeruginosa ATCC 15442 at 100 ug/disk […] by disc-diffusion method", "assay_type": "functional, organism-based"}, "Staphylococcus aureus [8]": {"test_system": "Staphylococcus aureus", "assay": "Antibacterial activity against methicillin-susceptible Staphylococcus aureus 28/04 isolates after 18 hrs", "assay_type": "functional", "how_it_was_run": "as §1"}, "Staphylococcus aureus [9]": {"test_system": "Staphylococcus aureus", "assay": "Antibacterial activity against methicillin-resistant Staphylococcus aureus 92/06 isolates after 18 hrs", "assay_type": "functional", "how_it_was_run": "as §1"}, "Staphylococcus aureus [10]": {"test_system": "Staphylococcus aureus", "assay": "Antibacterial activity against Staphylococcus aureus ATCC 6538P after 18 hrs", "assay_type": "functional", "how_it_was_run": "as §1"}, "[11]": {"test_system": "Bordetella bronchiseptica", "assay": "Antibacterial activity against Bordetella bronchiseptica ATCC 4617 at 100 ug/disk […] by disc-diffusion method", "assay_type": "functional", "conditions": "read-out: IZ"}, "Staphylococcus aureus [12]": {"test_system": "Staphylococcus aureus", "assay": "Antibacterial activity against methicillin-susceptible Staphylococcus aureus 7/04 isolates after 18 hrs", "assay_type": "functional", "how_it_was_run": "as §1"}, "Candida albicans": {"test_system": "Candida albicans", "assay": "Antimicrobial activity against Candida albicans ATCC 10231 at 100 ug/disk after 24 to 48 hrs by disc-diffusion method", "assay_type": "functional, organism-based", "how_it_was_run": "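Antifungal disc diffusion on YNB agar under CLSI guidelines. Sterile 10 mm filter-paper discs were loaded from aqueous solution with 100 or 400 µg of compound per disc. Plates were read after 24–48 h incubation at 30 °C.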"}, "Staphylococcus aureus [13]": {"test_system": "Staphylococcus aureus", "assay": "Antibacterial activity against Staphylococcus aureus ATCC 29213 at 400 ug/disk […] by disc-diffusion method", "assay_type": "functional", "conditions": "read-out: IZ"}, "Pseudomonas aeruginosa [14]": {"test_system": "Pseudomonas aeruginosa", "assay": "Antibacterial activity against Pseudomonas aeruginosa NCTC 6749 at 400 ug/disk […] by disc-diffusion method", "assay_type": "functional, organism-based"}, "Staphylococcus aureus [15]": {"test_system": "Staphylococcus aureus", "assay": "Antibacterial activity against Staphylococcus aureus NCTC 4163 after 18 hrs", "assay_type": "functional", "conditions": "NCTC 4163, 18 h", "how_it_was_run": "as §1"}, "Staphylococcus aureus [16]": {"test_system": "Staphylococcus aureus", "assay": "Antibacterial activity against Staphylococcus aureus ATCC 25923 at 400 ug/disk after 24 to 48 hrs by disc-diffusion method", "assay_type": "functional", "conditions": "read-out: IZ"}, "Staphylococcus aureus [17]": {"test_system": "Staphylococcus aureus", "assay": "Antibacterial activity against Staphylococcus aureus ATCC 6538P at 100 ug/disk after 24 to 48 hrs by disc-diffusion method", "assay_type": "functional", "conditions": "read-out: IZ"}, "Staphylococcus aureus [18]": {"test_system": "Staphylococcus aureus", "assay": "Antibacterial activity against methicillin-susceptible Staphylococcus aureus 101/06 isolates after 18 hrs", "assay_type": "functional", "how_it_was_run": "as §1"}, "Staphylococcus aureus [19]": {"test_system": "Staphylococcus aureus", "assay": "Antibacterial activity against methicillin-resistant Staphylococcus aureus 55/05 isolates after 18 hrs", "assay_type": "functional", "how_it_was_run": "as §1"}, "Staphylococcus aureus [20]": {"test_system": "Staphylococcus aureus", "assay": "Antibacterial activity against methicillin-susceptible Staphylococcus aureus 4/04 isolates after 18 hrs", "assay_type": "functional", "how_it_was_run": "as §1"}, "Staphylococcus aureus [21]": {"test_system": "Staphylococcus aureus", "assay": "Antibacterial activity against methicillin-susceptible Staphylococcus aureus 49/05 isolates after 18 hrs", "assay_type": "functional", "how_it_was_run": "as §1"}, "Staphylococcus aureus [22]": {"test_system": "Staphylococcus aureus", "assay": "Antibacterial activity against methicillin-resistant Staphylococcus aureus 85/06 isolates after 18 hrs", "assay_type": "functional", "how_it_was_run": "as §1"}, "Staphylococcus aureus [23]": {"test_system": "Staphylococcus aureus", "assay": "Antibacterial activity against methicillin-resistant Staphylococcus aureus 91/06 isolates after 18 hrs", "assay_type": "functional", "how_it_was_run": "as §1"}, "Staphylococcus aureus [24]": {"test_system": "Staphylococcus aureus", "assay": "Antibacterial activity against Staphylococcus aureus ATCC 29213 at 100 ug/disk after 24 to 48 hrs by disc-diffusion method", "assay_type": "functional", "conditions": "read-out: IZ"}, "Pseudomonas aeruginosa [25]": {"test_system": "Pseudomonas aeruginosa", "assay": "Antibacterial activity against Pseudomonas aeruginosa NCTC 6749 at 100 ug/disk […] by disc-diffusion method", "assay_type": "functional, organism-based"}, "Staphylococcus aureus [26]": {"test_system": "Staphylococcus aureus", "assay": "Antibacterial activity against methicillin-resistant Staphylococcus aureus 19/04 isolates after 18 hrs", "assay_type": "functional", "how_it_was_run": "as §1"}, "Staphylococcus aureus [27]": {"test_system": "Staphylococcus aureus", "assay": "Antibacterial activity against methicillin-resistant Staphylococcus aureus 48/05 isolates after 18 hrs", "assay_type": "functional", "how_it_was_run": "as §1"}, "Staphylococcus aureus [28]": {"test_system": "Staphylococcus aureus", "assay": "Antibacterial activity against Staphylococcus aureus ATCC 25923 after 18 hrs", "assay_type": "functional", "conditions": "ATCC 25923, 18 h", "how_it_was_run": "as §1"}, "Staphylococcus aureus [29]": {"test_system": "Staphylococcus aureus", "assay": "Antibacterial activity against methicillin-susceptible Staphylococcus aureus 40/05 isolates after 18 hrs", "assay_type": "functional", "how_it_was_run": "as §1"}, "Staphylococcus aureus [30]": {"test_system": "Staphylococcus aureus", "assay": "Antibacterial activity against methicillin-susceptible Staphylococcus aureus 98/06 isolates after 18 hrs", "assay_type": "functional", "how_it_was_run": "as §1"}, "Enterococcus hirae": {"test_system": "Enterococcus hirae", "assay": "Antibacterial activity against Enterococcus hirae ATCC 10541 at 400 ug/disk after 24 to 48 hrs by disc-diffusion method", "assay_type": "functional", "conditions": "read-out: IZ"}}, "note": "The source made the active and inactive calls. The rule behind the calls is not given here.", "data": [{"compound": "CC1=C(C)C2(C)C3C(=O)N(OCC(O)C[N+](C)(C)CC(O)CON4C(=O)C5C(C4=O)C4(C)C(C)=C(C)C5(C)C4C)C(=O)C3C1(C)C2C.[Cl-]", "note": "(stereo not drawn)", "values": [{"measurement": "MIC", "setting": "Staphylococcus aureus [1]", "result": 50, "unit": "µg/mL"}, {"measurement": "MIC", "setting": "Staphylococcus aureus [2]", "result": 50, "unit": "µg/mL"}, {"measurement": "MIC", "setting": "Staphylococcus aureus [3]", "result": 100, "unit": "µg/mL"}, {"measurement": "MIC", "setting": "Staphylococcus aureus [4]", "result": 200, "unit": "µg/mL"}, {"measurement": "zone of inhibition at 400 µg/disc", "setting": "Bacillus subtilis", "result": 30, "unit": "mm"}, {"measurement": "MIC", "setting": "Staphylococcus aureus [5]", "result": 200, "unit": "µg/mL"}, {"measurement": "MIC", "setting": "Staphylococcus aureus [6]", "result": 50, "unit": "µg/mL"}, {"measurement": "Activity", "setting": "Pseudomonas aeruginosa [7]", "result": "inactive"}, {"measurement": "MIC", "setting": "Staphylococcus aureus [8]", "result": 50, "unit": "µg/mL"}, {"measurement": "MIC", "setting": "Staphylococcus aureus [9]", "result": 100, "unit": "µg/mL"}, {"measurement": "MIC", "setting": "Staphylococcus aureus [10]", "result": 50, "unit": "µg/mL"}, {"measurement": "zone of inhibition at 100 µg/disc", "setting": "[11]", "result": 13, "unit": "mm"}, {"measurement": "MIC", "setting": "Staphylococcus aureus [12]", "result": 25, "unit": "µg/mL"}, {"measurement": "Activity", "setting": "Candida albicans", "result": "inactive"}, {"measurement": "zone of inhibition at 400 µg/disc", "setting": "Staphylococcus aureus [13]", "result": 24, "unit": "mm"}, {"measurement": "Activity", "setting": "Pseudomonas aeruginosa [14]", "result": "inactive"}, {"measurement": "MIC", "setting": "Staphylococcus aureus [15]", "result": 50, "unit": "µg/mL"}, {"measurement": "zone of inhibition at 400 µg/disc", "setting": "Staphylococcus aureus [16]", "result": 20, "unit": "mm"}, {"measurement": "zone of inhibition at 100 µg/disc", "setting": "Staphylococcus aureus [17]", "result": 17, "unit": "mm"}, {"measurement": "MIC", "setting": "Staphylococcus aureus [18]", "result": 50, "unit": "µg/mL"}, {"measurement": "MIC", "setting": "Staphylococcus aureus [19]", "result": 100, "unit": "µg/mL"}, {"measurement": "MIC", "setting": "Staphylococcus aureus [20]", "result": 25, "unit": "µg/mL"}, {"measurement": "MIC", "setting": "Staphylococcus aureus [21]", "result": 25, "unit": "µg/mL"}, {"measurement": "MIC", "setting": "Staphylococcus aureus [22]", "result": 100, "unit": "µg/mL"}, {"measurement": "MIC", "setting": "Staphylococcus aureus [23]", "result": 100, "unit": "µg/mL"}, {"measurement": "zone of inhibition at 100 µg/disc", "setting": "Staphylococcus aureus [24]", "result": 14, "unit": "mm"}, {"measurement": "Activity", "setting": "Pseudomonas aeruginosa [25]", "result": "inactive"}, {"measurement": "MIC", "setting": "Staphylococcus aureus [26]", "result": 200, "unit": "µg/mL"}, {"measurement": "MIC", "setting": "Staphylococcus aureus [27]", "result": 100, "unit": "µg/mL"}, {"measurement": "MIC", "setting": "Staphylococcus aureus [28]", "result": 50, "unit": "µg/mL"}, {"measurement": "MIC", "setting": "Staphylococcus aureus [29]", "result": 50, "unit": "µg/mL"}, {"measurement": "MIC", "setting": "Staphylococcus aureus [30]", "result": 100, "unit": "µg/mL"}, {"measurement": "zone of inhibition at 400 µg/disc", "setting": "Enterococcus hirae", "result": 18, "unit": "mm"}]}]}
